Test results: ChEMBL document CHEMBL3872205, “Design, synthesis and evaluation of novel potent angiotensin II receptor 1 antagonists” (Eur J Med Chem, 2016)

Columns and labels:
[1] = AUC (0 to 72 hrs) in Wistar rat plasma at 10 mg/kg, po by HPLC analysis; assay type: ADME, organism-based; parameters: time < 72 hr, dose 10 mg/kg, route oral
Summary of the method: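 Male Wistar rats (180 ± 20 g, n = 6 per group) got one oral dose. Heparinized blood was taken by retro-orbital puncture before dosing and at 0.5–72 h. Plasma was spun at 4000 × g, 4 °C, 10 min, spiked with internal standard and protein-precipitated with acetonitrile. Analysis was reverse-phase C18 HPLC (0.02 mol/L KH2PO4 55%/acetonitrile 45%, 1.0 mL/min). Calibration used 0.1–10 µg/mL, peak-height ratio, weighting concentration^-2.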

Rattus norvegicus = experiment: Antihypertensive activity in spontaneous hypertensive rat model assessed as reduction in mean blood pressure at 10 mg/kg, po after 4 hrs; assay type: functional
Summary of the method: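 Male SHRs (250 ± 20 g) were randomized, 6 per group. Compound was suspended in 0.5% sodium carboxymethyl cellulose and given orally; vehicle-only negative control. Mean blood pressure was calculated as (SBP − DBP)/3 + DBP from systolic and diastolic readings over the time course. Data are mean ± SD, with p < 0.05 taken as significant.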

[2] = MRT (0 to 72 hrs) in Wistar rat plasma at 15 mg/kg, po by HPLC analysis; assay type: ADME, organism-based
Summary of the method: (§1)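 Male Wistar rats (180 ± 20 g), 6 per dose group, each given a single oral dose. Blood was drawn by retro-orbital puncture into heparin at predose and at 0.5, 1, 2, 4, 6, 8, 12, 24, 48 and 72 h, then spun at 4000 × g and 4 °C. Plasma with internal standard was acetonitrile-precipitated, filtered and run on reverse-phase C18 HPLC (0.02 mol/L KH2PO4 55% / acetonitrile 45%, 1.0 mL/min). Calibration standards were 0.1–10 µg/mL, fitted by peak-height ratio with 1/conc² weighting.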

[3] = MRT (0 to 72 hrs) in Wistar rat plasma at 30 mg/kg, po by HPLC analysis; assay type: ADME, organism-based; summary of the method: as §1
[4] = Half life in Wistar rat plasma at 10 mg/kg, po by HPLC analysis; assay type: ADME, organism-based
[5] = Tmax in Wistar rat plasma at 10 mg/kg, po by HPLC analysis; assay type: ADME, organism-based; summary of the method: as §1
[6] = Tmax in Wistar rat plasma at 30 mg/kg, po by HPLC analysis; assay type: ADME, organism-based; summary of the method: as §1
[7] = AUC (0 to infinity) in Wistar rat Heart at 10 mg/kg, po by HPLC analysis; assay type: ADME, organism-based; parameters: dose 10 mg/kg, time infinity, route oral
Summary of the method: (§2)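 Wistar rats (180 ± 20 g) were dosed orally at 10, 15 or 30 mg/kg. Heart, liver, spleen, lung, kidney and brain were collected at 0–72 h (n = 6 per point). Tissue was rinsed, blotted and homogenized in saline (0.25 g/1 mL), then spun at 10,000 × g. Supernatant was methanol-extracted, dried under nitrogen at 50 °C, reconstituted in methanol and run on C18 HPLC (acetonitrile 60%/water 40%, 1.0 mL/min).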

[8] = MRT (0 to 72 hrs) in Wistar rat Heart at 10 mg/kg, po by HPLC analysis; assay type: ADME, organism-based
Summary of the method: (§3)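 Tissue distribution in male Wistar rats given oral 10, 15 or 30 mg/kg; heart, liver, spleen, lung, kidney and brain collected predose and 0.5–72 h post-dose (n = 6 per time). Tissue rinsed in saline, homogenised 0.25 g/1 mL saline, methanol extraction, dried under nitrogen, reconstituted in methanol. Analysis by reverse-phase C18 HPLC, acetonitrile/water 60:40, 1.0 mL/min, ambient temperature.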

[9] = MRT (0 to 72 hrs) in Wistar rat Heart at 30 mg/kg, po by HPLC analysis; assay type: ADME, organism-based; summary of the method: as §3
[10] = Tmax in Wistar rat Heart at 30 mg/kg, po by HPLC analysis; assay type: ADME, organism-based
Summary of the method: (§4)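 Male Wistar rats (180 ± 20 g) received a single oral dose of 10, 15 or 30 mg/kg. Tissues were collected at 0, 0.5, 1, 2, 4, 6, 8, 12, 24, 48 and 72 h (n = 6 per point). Samples of 0.25 g were rinsed, then homogenized in saline (0.25 g/1 mL) and centrifuged at 10,000 × g. Supernatant was methanol-extracted, dried under nitrogen at 50 °C and reconstituted in methanol. Analysis was by C18 HPLC (acetonitrile 60% / water 40%, 1.0 mL/min).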

[11] = AUC (0 to infinity) in Wistar rat liver at 10 mg/kg, po by HPLC analysis; assay type: ADME, organism-based; parameters: dose 10 mg/kg, route oral, time infinity; summary of the method: as §2
[12] = MRT (0 to infinity) in Wistar rat liver at 10 mg/kg, po by HPLC analysis; assay type: ADME, organism-based; summary of the method: as §4
[13] = Tmax in Wistar rat liver at 15 mg/kg, po by HPLC analysis; assay type: ADME, organism-based; summary of the method: as §4
[14] = AUC (0 to infinity) in Wistar rat spleen at 15 mg/kg, po by HPLC analysis; assay type: ADME, organism-based; parameters: dose 15 mg/kg, route oral, time infinity; summary of the method: as §2
[15] = MRT (0 to 72 hrs) in Wistar rat spleen at 10 mg/kg, po by HPLC analysis; assay type: ADME, organism-based; summary of the method: as §4
[16] = MRT (0 to 72 hrs) in Wistar rat spleen at 30 mg/kg, po by HPLC analysis; assay type: ADME, organism-based; summary of the method: as §4
[17] = MRT (0 to infinity) in Wistar rat spleen at 10 mg/kg, po by HPLC analysis; assay type: ADME, organism-based; summary of the method: as §4
[18] = MRT (0 to infinity) in Wistar rat spleen at 30 mg/kg, po by HPLC analysis; assay type: ADME, organism-based; summary of the method: as §4
[19] = Half life in Wistar rat spleen at 10 mg/kg, po by HPLC analysis; assay type: ADME, organism-based; summary of the method: as §3
[20] = AUC (0 to 72 hrs) in Wistar rat lung at 15 mg/kg, po by HPLC analysis; assay type: ADME, organism-based; parameters: dose 15 mg/kg, time < 72 hr, route oral; summary of the method: as §2
[21] = MRT (0 to infinity) in Wistar rat lung at 30 mg/kg, po by HPLC analysis; assay type: ADME, organism-based; summary of the method: as §4
[22] = AUC (0 to 72 hrs) in Wistar rat kidney at 10 mg/kg, po by HPLC analysis; assay type: ADME, organism-based; parameters: dose 10 mg/kg, time < 72 hr, route oral; summary of the method: as §2
[23] = AUC (0 to infinity) in Wistar rat kidney at 10 mg/kg, po by HPLC analysis; assay type: ADME, organism-based; parameters: dose 10 mg/kg, time infinity, route oral; summary of the method: as §2
[24] = Tmax in Wistar rat kidney at 30 mg/kg, po by HPLC analysis; assay type: ADME, organism-based; summary of the method: as §4
[25] = Cmax in Wistar rat kidney at 10 mg/kg, po by HPLC analysis; assay type: ADME, organism-based; parameters: dose 10 mg/kg, route oral; summary of the method: as §3
[26] = AUC (0 to infinity) in Wistar rat brain at 30 mg/kg, po by HPLC analysis; assay type: ADME, organism-based; parameters: dose 30 mg/kg, route oral, time infinity; summary of the method: as §2
[27] = MRT (0 to 72 hrs) in Wistar rat brain at 30 mg/kg, po by HPLC analysis; assay type: ADME, organism-based; summary of the method: as §3
[28] = MRT (0 to infinity) in Wistar rat brain at 10 mg/kg, po by HPLC analysis; assay type: ADME, organism-based; summary of the method: as §4
[29] = MRT (0 to infinity) in Wistar rat brain at 30 mg/kg, po by HPLC analysis; assay type: ADME, organism-based; summary of the method: as §4
[30] = Tmax in Wistar rat brain at 10 mg/kg, po by HPLC analysis; assay type: ADME, organism-based; summary of the method: as §4
[31] = Cmax in Wistar rat brain at 10 mg/kg, po by HPLC analysis; assay type: ADME, organism-based; parameters: dose 10 mg/kg, route oral; summary of the method: as §2
[32] = Cmax in Wistar rat brain at 30 mg/kg, po by HPLC analysis; assay type: ADME, organism-based; parameters: dose 30 mg/kg, route oral; summary of the method: as §2
[33] = Toxicity in ICR mouse assessed as mortality at 2343.75 mg/kg, ig after 2 weeks; assay type: organism-based; settings: in vivo, po

CCCCC1=NC2(CCCC2)C(=O)N1Cc1ccc2c(ccn2-c2ccccc2-c2nnn[nH]2)c1
AUC(0-t) at 72 h [1]: 6110 ng·h/mL
Activity (Rattus norvegicus): 28.39 mmHg
MRT last [2]: 10.2 h
MRT last [3]: 12.9 h
half-life [4]: 596 min
Tmax [5]: 5.67 h
Tmax [6]: 5 h
AUC(0-inf) [7]: 962 ng·h/mL
MRT last [8]: 7.68 h
MRT last [9]: 16.2 h
Tmax [10]: 4.8 h
AUC(0-inf) [11]: 3320 ng·h/mL
MRT inf [12]: 3.58 h
Tmax [13]: 2 h
AUC(0-inf) [14]: 12000 ng·h/mL
MRT last [15]: 20.2 h
MRT last [16]: 13.3 h
MRT inf [17]: 30.4 h
MRT inf [18]: 20.4 h
half-life [19]: 1070 min
AUC(0-t) at 72 h [20]: 1350 ng·h/mL
MRT inf [21]: 4.1 h
AUC(0-t) at 72 h [22]: 4340 ng·h/mL
AUC(0-inf) [23]: 10800 ng·h/mL
Tmax [24]: 2 h
Cmax [25]: 180 ng/mL
AUC(0-inf) [26]: 1790 ng·h/mL
MRT last [27]: 9.03 h
MRT inf [28]: 8.1 h
MRT inf [29]: 9.02 h
Tmax [30]: 6.67 h
Cmax [31]: 37.2 ng/mL
Cmax [32]: 196 ng/mL
mortality at 336 h [33]: 80%
